Each structure is given as a SMILES string. ≈ marks a conversion by molar mass, not a printed value.

One may read the inhibition as the drop in the measured response relative to a control, in per cent. Broadly, the solubility is the dissolved amount per volume that the medium holds.

Data set [1] concerns the target Diacylglycerol O-acyltransferase 1 (Homo sapiens) (UniProt O75907). In words: Inhibition of human DGAT1 assessed as conversion of [14C]-oleoyl-CoA to [14C]-triglyceride at 1 uM after 10 mins by scintillation counting.
Data set [2] in a line: Aqueous solubility of the compound at pH 7.4 after 24 hrs. Format: physicochemical. The note with it: aqueous medium.
Another data set has as its system Mus musculus. In words: Antiobesity activity in Swiss mouse assessed as reduction in plasma triglyceride level at 3 mg/kg, po measured after 4 hrs by fat tolerance test. Type of data set: functional. The arrangement: scale not given: the % may be the effect or the level left. An outline of the steps:
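Fasted Swiss mice (4-5 weeks, 25-30 g) gavaged with test compound at 3 mg/kg as a suspension in 0.5% CMC with Tween 80, or with vehicle. Olive oil bolus (10 ml/kg) given 1 h later. Plasma TG measured by kit at 1, 2, 3 and 4 h. AUC0-4h expressed relative to vehicle (100%). Mean ± SEM, n = 8.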

Chain of Diacylglycerol O-acyltransferase 1 (Homo sapiens) (O75907 whole entry, looked up): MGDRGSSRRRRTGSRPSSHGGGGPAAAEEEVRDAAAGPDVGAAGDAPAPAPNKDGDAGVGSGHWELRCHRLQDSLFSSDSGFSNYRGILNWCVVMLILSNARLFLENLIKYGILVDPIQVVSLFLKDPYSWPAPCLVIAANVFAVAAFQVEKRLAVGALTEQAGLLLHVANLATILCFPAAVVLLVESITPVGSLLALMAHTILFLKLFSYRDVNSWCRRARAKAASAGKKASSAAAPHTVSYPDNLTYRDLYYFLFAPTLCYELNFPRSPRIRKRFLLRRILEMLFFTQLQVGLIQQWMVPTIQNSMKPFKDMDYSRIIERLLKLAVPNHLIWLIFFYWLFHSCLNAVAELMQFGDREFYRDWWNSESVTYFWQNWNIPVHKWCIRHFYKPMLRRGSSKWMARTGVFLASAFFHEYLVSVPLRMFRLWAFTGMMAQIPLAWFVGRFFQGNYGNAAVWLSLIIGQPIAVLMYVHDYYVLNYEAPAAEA

For `CC(C)[C@H](NC(=O)c1ncc(-c2ccc(NC(=O)Nc3ccc(Cl)cc3)cc2)o1)C(=O)O`, the inhibition in data set [1] turned out to be 59%. On the same count and under the same terms, the same measure for `CC(C)[C@H](NC(=O)c1cc(-c2ccc(NC(=O)Nc3ccc(Cl)cc3F)cc2)no1)C(=O)O`: 90%. The same measure, in the same setting: the same measure for `CC(C)[C@H](NC(=O)c1cc(-c2ccc(NC(=S)Nc3ccccc3F)cc2)no1)C(=O)O`: 72%. On the same count and under the same terms, the value for `CC(C)[C@H](NC(=O)c1cc(-c2ccc(OCc3ccc(F)cc3)cc2)no1)C(=O)O` was 18%; that for `CC(C)[C@H](NC(=O)c1ncc(-c2ccc(NC(=O)Nc3ccc(Cl)cc3Oc3ccccc3)cc2)o1)C(=O)O` was 91%.

For `CC(C)[C@H](NC(=O)c1nc(-c2ccc(NC(=O)Nc3ccccc3Cl)cc2)no1)C(=O)O`, in data set [1], the inhibition came out at 62%. In data set [2], `CC(C)[C@H](NC(=O)c1ccc(-c2ccc(Nc3nc4ccc(F)cc4s3)cc2)cc1)C(=O)O` yielded a solubility at 24 h of 10 µg/mL (≈ 21.6 µM). In the data set on Mus musculus, the Activity came to 84%. As for `CC(C)[C@H](NC(=O)c1cc(-c2ccc(NC(=O)Nc3ccc(F)cc3F)cc2)no1)C(=O)O`, the inhibition in data set [1] amounted to 85%. The compound `CC(C)[C@H](NC(=O)c1cc(-c2ccc(Nc3nc4ccc(F)cc4s3)cc2)no1)C(=O)O` yielded a solubility at 24 h in data set [2] of 60 µg/mL (≈ 132 µM). Further, in the data set on Mus musculus, the Activity came to 29%.

Consider `CC(C)[C@H](NC(=O)c1nc(-c2ccc(NC(=O)Nc3ccc(Cl)cc3)cc2)no1)C(=O)O`, for which, in data set [1], the inhibition was determined as 40%.

In the case of `CC(C)[C@H](NC(=O)c1cc(-c2ccc(NC(=O)Nc3ccc(Cl)cc3Oc3ccccc3)cc2)no1)C(=O)O`, in data set [1], the inhibition amounted to 91%. The solubility at 24 h in data set [2] stood at 140 µg/mL (≈ 255 µM). Also, the Activity in the data set on Mus musculus is given as 35%. `CC(C)[C@H](NC(=O)c1cc(-c2ccc(NC(=O)Nc3ccc(Cl)cc3)cc2)no1)C(=O)O`: the inhibition in data set [1] came to 84%.

Regarding `CC(C)[C@H](NC(=O)c1cc(-c2ccc(NC(=O)Nc3cccc(C(F)(F)F)c3)cc2)no1)C(=O)O`, the inhibition in data set [1] stood at 85%. Same read-out and setting: the value for `CC(C)[C@H](NC(=O)c1cc(-c2ccc(NC(=O)[C@H](O)c3ccccc3)cc2)no1)C(=O)O` was 59%. In data set [2], `COc1ccc(NC(=O)Nc2ccc(-c3cc(C(=O)N[C@H](C(=O)O)C(C)C)on3)cc2)cc1` came in with a solubility at 24 h of 430 µg/mL (≈ 950 µM). The Activity in the data set on Mus musculus is recorded as 90%.

In the case of `CC(C)[C@H](NC(=O)c1cc(-c2ccc(NC(=O)Nc3ccc(F)cc3)cc2)no1)C(=O)O`, the inhibition in data set [1] came out at 78%. Same read-out and setting: the value for `CC(C)[C@H](NC(=O)c1cc(-c2ccc(NC(=O)Nc3cccc(Cl)c3)cc2)no1)C(=O)O` was 84%. The same measure, in the same setting: the same measure for `CC(C)[C@H](NC(=O)c1nc(-c2ccc(NC(=O)Nc3cccc(Cl)c3)cc2)no1)C(=O)O`: 71%; for `CC(C)[C@H](NC(=O)c1ncc(-c2ccc(NC(=O)Nc3cccc(Cl)c3)cc2)o1)C(=O)O`: 72%; for `CC(C)[C@H](NC(=O)c1ncc(-c2ccc(NC(=O)Nc3cccc(C(F)(F)F)c3)cc2)o1)C(=O)O`: 75%.

Consider `CC(C)[C@H](NC(=O)c1cc(-c2ccc(NC(=O)C(=O)Nc3cccc(C(F)(F)F)c3)cc2)no1)C(=O)O`, for which the inhibition in data set [1] was 16%. For the compound `CC(C)[C@H](NC(=O)c1ncc(-c2ccc(NC(=O)Nc3ccc(Cl)cc3F)cc2)o1)C(=O)O`, the inhibition in data set [1] is 70%. The same measure, in the same setting: the same measure for `Cc1ccccc1S(=O)(=O)NC(=O)Nc1ccc(-c2cc(C(=O)N[C@H](C(=O)O)C(C)C)on2)cc1`: 26%; for `Cc1ccc(NC(=O)Nc2ccc(-c3cc(C(=O)N[C@H](C(=O)O)C(C)C)on3)cc2)cc1C`: 83%.

For `CC(C)[C@H](NC(=O)c1cc(-c2ccc(NS(=O)(=O)c3c(F)cccc3F)cc2)no1)C(=O)O`, the inhibition in data set [1] is 23%.

With `CC(C)[C@H](NC(=O)c1ncc(-c2ccc(NC(=O)Nc3ccccc3Cl)cc2)o1)C(=O)O`, in data set [1], the inhibition came out at 80%.

For the compound `Cc1ccc(NC(=O)Nc2ccc(-c3noc(C(=O)N[C@H](C(=O)O)C(C)C)n3)cc2)cc1`, the inhibition in data set [1] turned out to be 61%. Turning to `Cc1ccc(NC(=O)Nc2ccc(-c3cc(C(=O)N[C@H](C(=O)O)C(C)C)on3)cc2)cc1`, the inhibition in data set [1] was found to be 80%. Moreover, the solubility at 24 h in data set [2] is 380 µg/mL (≈ 871 µM). In the data set with Mus musculus, the Activity was determined as 79%. Regarding `CC(C)[C@H](NC(=O)c1nc(-c2ccc(NC(=O)Nc3ccc(F)cc3)cc2)no1)C(=O)O`, the inhibition in data set [1] was 61%. The same measure, in the same setting: the value for `CC(C)[C@H](NC(=O)c1cc(-c2ccc(NC(=O)c3ccc(F)cc3)cc2)no1)C(=O)O` was 44%; that for `CC(C)[C@H](NC(=O)c1cc(-c2ccc(NC(=O)Nc3ccccc3Cl)cc2)no1)C(=O)O` was 90%. Same read-out and setting: the value for `Cc1ccc(NC(=O)Nc2ccc(-c3cnc(C(=O)N[C@H](C(=O)O)C(C)C)o3)cc2)cc1C` was 69%; that for `CC(C)[C@H](NC(=O)c1nc(-c2ccc(NC(=O)Nc3ccc(F)cc3F)cc2)no1)C(=O)O` was 75%. On the same count and under the same terms, the value for `CC(C)[C@H](NC(=O)c1nc(-c2ccc(NC(=O)Nc3cccc(C(F)(F)F)c3)cc2)no1)C(=O)O` was 48%.

These data come from ChEMBL document CHEMBL2040747, “Synthesis and biological evaluation of isoxazole, oxazole, and oxadiazole containing heteroaryl analogs of biaryl ureas as DGAT1 inhibitors” (Eur J Med Chem, 2012).
